A selection: hits, their analogues and other compounds. The true share with any hit is near 2.3%.
TRPC4 act = TRPC4 (mouse) channel activation; B-score at 10 µM; Q9QUQ5; 0.49% of 310,000 active; HEK293 TRPC4beta/mu-opioid, Fluo4 calcium fluorescence; active compounds read high;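 active = B-score above 5 SD of library B-scores, and initial fluorescence ratio not above library mean plus 5 SD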;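 note: positive B-score marks a calcium rise read as TRPC4 activation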
Target sequence (Q9QUQ5 whole entry, looked up): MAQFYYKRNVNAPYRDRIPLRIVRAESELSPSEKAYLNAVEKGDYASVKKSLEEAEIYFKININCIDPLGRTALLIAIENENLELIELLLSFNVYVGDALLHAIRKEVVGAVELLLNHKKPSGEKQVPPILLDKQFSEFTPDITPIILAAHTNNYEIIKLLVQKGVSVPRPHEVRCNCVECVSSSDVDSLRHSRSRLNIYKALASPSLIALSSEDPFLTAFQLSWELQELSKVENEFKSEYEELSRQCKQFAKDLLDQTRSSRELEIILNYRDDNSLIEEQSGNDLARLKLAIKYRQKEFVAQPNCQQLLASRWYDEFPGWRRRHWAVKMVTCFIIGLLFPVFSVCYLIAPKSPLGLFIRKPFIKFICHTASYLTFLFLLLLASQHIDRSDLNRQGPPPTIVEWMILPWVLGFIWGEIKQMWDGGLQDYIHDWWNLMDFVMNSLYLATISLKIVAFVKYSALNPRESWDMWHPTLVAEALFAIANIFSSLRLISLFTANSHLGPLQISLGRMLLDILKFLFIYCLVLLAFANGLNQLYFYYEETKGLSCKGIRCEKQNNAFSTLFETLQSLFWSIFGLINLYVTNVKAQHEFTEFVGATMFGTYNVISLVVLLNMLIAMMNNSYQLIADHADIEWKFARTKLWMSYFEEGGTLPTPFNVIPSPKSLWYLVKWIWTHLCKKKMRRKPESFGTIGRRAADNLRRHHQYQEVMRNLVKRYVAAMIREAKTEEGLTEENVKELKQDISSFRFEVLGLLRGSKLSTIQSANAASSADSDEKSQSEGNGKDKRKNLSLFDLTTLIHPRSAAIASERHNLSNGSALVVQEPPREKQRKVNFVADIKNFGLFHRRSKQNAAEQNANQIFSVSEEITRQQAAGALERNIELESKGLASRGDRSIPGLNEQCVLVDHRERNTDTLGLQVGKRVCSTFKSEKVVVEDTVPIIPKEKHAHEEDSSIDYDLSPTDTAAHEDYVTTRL
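System: HEK293 cells stably co-expressing mouse TRPC4beta and mu-opioid receptor; Schedule: Fluo4 dye loading 45 min at room temperature, 110 s recording; Detection: Fluo4 fluorescence, kinetic; Evaluation: B-scored integrated calcium fluorescence ratio; Controls: buffer (low) and maximal DAMGO (high).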
TRPC4 inh = inhibitors of mouse TRPC4 channel | Q9QUQ5 | HEK293 TRPC4beta/mu-opioid, DAMGO-evoked Fluo4 calcium flux; active compounds read low | B-score at 10 µM | 0.39% of 300,000 active | AID 2247;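 active = B-score over 3 SD under the library average, no early fluorescence shift, positive overall ratio signal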
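Assay system – HEK293 line stably carrying TRPC4beta and mu-opioid receptor · Doses – single dose · Detection – Fluo4 calcium-dye fluorescence, kinetic read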
TRPC6 inh = mouse TRPC6 channel inhibition | Q61143 | HEK293-TRPC6, membrane potential dye, ACh-evoked depolarization; active compounds read low | B-score at 10 µM | 1.1% of 310,000 active | AID 2553;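 active = B-score under library mean minus 3 SD, initial fluorescence not abnormally high, positive integrated signal ratio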;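 note: B-score derived from integrated fluorescence ratio over the kinetic read; more negative B-score means stronger inhibition of depolarization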
TRPC6 act = activators of mouse TRPC6 channel. B-score at 10 µM. HEK293-TRPC6 membrane potential dye fluorescence; active compounds read high. 0.13% of 310,000 active;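 active = B-score of the integrated fluorescence ratio above library mean plus 3 SD, and starting fluorescence ratio within library mean plus 5 SD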;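 note: higher score means more depolarization so channel activation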
TRPC4 PAM = TRPC4 (mouse) allosteric potentiation | Q9QUQ5 | 0.42% of 310,000 active | AID 2227 | HEK293 TRPC4beta/mu-opioid, DAMGO EC20, Fluo-4 Ca2+ flux; active compounds read high | B-score at 10 µM;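 active = B-score of calcium response area above 5 SD of library B-scores, with initial fluorescence ratio within 5 SD of library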
TRPC4 spec 2 = second check of whether TRPC6 inhibitors also affect mouse TRPC4. shares compounds with TRPC6 inh. HEK293 TRPC4/MOR, membrane potential dye fluorescence; channel activated by saturating DAMGO dose. inhibition, % at 10 µM. 42% of 920 active. AID 2776;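 active = compounds whose fluorescence signal differed from control wells by over 3 SD, either direction, in both duplicate plates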
TRPC4 spec = selectivity of TRPC6 inhibitors: effect on mouse TRPC4. activity change, negative = inhibition, % at 10 µM. shares compounds with TRPC6 inh. 61% of 920 active. HEK293 TRPC4/mu-opioid, membrane potential fluorescence. AID 2777;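 active = rise or fall in signal beyond 3 SD of buffer-only wells in both replicate plates, either sign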;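 note: integrated kinetic ratio of fluorescence range over baseline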
HEK293 MPD ctr 2-1 = parental HEK293 nonspecific activity of TRPC6 inhibitors, second screen; shares compounds with TRPC6 inh; parental HEK293 membrane potential dye fluorescence; maximal acetylcholine challenge after compound addition; 31% of 920 active; signal change vs control, % at 10 µM;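 active = membrane potential signal moving either way by over 3 SD of the maximum-effect control, in both duplicate plates, meaning non-specific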
HEK293 MPD ctr-1 = parental HEK293 nonspecific activity of TRPC6 inhibitors | shares compounds with TRPC6 inh | parental HEK293 membrane potential dye fluorescence | membrane potential signal change, % at 10 µM | 60% of 920 active;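 active = membrane potential signal shifting up or down by more than 3 SD of buffer-only wells, on both duplicate plates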
HEK293 MPD ctr-2 = parental HEK293 nonspecific activity of TRPC6 modulators; membrane potential dye fluorescence; membrane potential signal change, % at 10 µM; 51% of 2,400 active; AID 488924; shares compounds with TRPC6 inh;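 active = membrane potential signal moves up or down beyond 5 SD from buffer-only wells, on both duplicate plates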
HEK293 MPD ctr 2-2 = second counter-screen for TRPC6 modulators: effect in parental HEK293 cells | shares compounds with TRPC6 inh | membrane potential dye fluorescence; after compound, maximal acetylcholine stimulation | inhibition, % at 10 µM | 14% of 2,400 active;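 active = membrane potential signal drops by more than 5 SD from the mean control signal, in both duplicate plates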
TRPC4/MOR mod = selectivity of TRPC6 modulators against mouse TRPC4 | shares compounds with TRPC6 inh | HEK293 TRPC4/mu-opioid, membrane potential fluorescence | percent change from control (negative = decrease, positive = increase), % at 10 µM | 69% of 2,400 active;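 active = membrane potential signal moved up or down beyond 5 SD of buffer control wells, in both duplicate plates, actives on both sides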
TRPC4/MOR inh 2 = second selectivity test of TRPC6 modulators against mouse TRPC4. inhibition, % at 10 µM. 55% of 2,400 active. HEK293 TRPC4/mu-opioid, membrane potential dye fluorescence; stimulated with maximal-effect DAMGO. shares compounds with TRPC6 inh;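 active = drop in membrane potential signal beyond 5 SD of the control wells in both duplicate plates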;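 note: TRPC4 counter screen for TRPC6 hits run under conditions tuned for TRPC6 not TRPC4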
TRPC6 block conf = mouse TRPC6 inhibitor confirmation; shares compounds with TRPC6 inh; 43% of 3,300 active; HEK293-TRPC6, membrane potential dye, ACh-evoked depolarization; AID 488960; inhibition, % at 10 µM;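 active = fluorescence ratio falls more than 5 SD below the full-stimulation control mean, in both duplicate runs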;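 note: integrated fluorescence ratio of peak minus minimum over baseline after agonist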
TRPC6 act confirm = confirmation of mouse TRPC6 activators; shares compounds with TRPC6 inh; HEK293-TRPC6 membrane potential dye fluorescence, FDSS; activation, % at 10 µM; 11% of 2,800 active; AID 488961;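 active = ratio signal rise beyond 5 SD above unstimulated control wells' mean, seen in both duplicate runs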
Of the large screens only hits and unclear results are named; the others gave an inactive call (follow-up assays come after a bar, where shown).

CCc1ccc(OCC(=O)Nc2cccc3c2CCCC3)cc1	TRPC6 inh -5 | HEK293 MPD ctr-2 inactive | HEK293 MPD ctr 2-2 inactive | TRPC4/MOR mod inactive | TRPC4/MOR inh 2 inactive | TRPC6 block conf inactive | TRPC6 act confirm inactive
CC(CN1c2ccccc2Sc2ccccc21)N(C)C (stereo not given)	TRPC6 inh -6.1 | HEK293 MPD ctr-2 inactive | HEK293 MPD ctr 2-2 94% | TRPC4/MOR mod 8.0% | TRPC4/MOR inh 2 32% | TRPC6 block conf 72% | TRPC6 act confirm inactive
CN(C)CCOc1nc(-c2ccccc2)nc2c1oc1ccccc12	TRPC4 act 45, TRPC6 inh -8.87 | TRPC4 spec 2 62.0% | TRPC4 spec inactive | HEK293 MPD ctr 2-1 inactive | HEK293 MPD ctr-1 inactive | TRPC6 block conf inactive | TRPC6 act confirm inactive
CC(NC(=O)C1CCC(CNS(=O)(=O)c2ccc3c(c2)C(C)(C)C(=O)N3C)CC1)c1ccccc1 (stereo not given)	none
Cc1ccccc1C(=O)N1CCC(C(=O)N2CCN(S(=O)(=O)c3ccccc3F)CC2)CC1	none
COCC(=O)NC1CC2CCCC(C1)N2Cc1ccccc1 (stereo not given)	none
CCCCCc1nc2sc3c(c2c(=O)n1NC(=O)c1ccc([N+](=O)[O-])cc1)CC(C)(C)OC3	TRPC6 inh -5.66 | HEK293 MPD ctr-2 inactive | HEK293 MPD ctr 2-2 inactive | TRPC4/MOR mod inactive | TRPC4/MOR inh 2 63.5% | TRPC6 block conf 56.5% | TRPC6 act confirm inactive
OCC1(Cc2ccccc2Cl)CCN(C/C=C/c2ccccc2)CC1	TRPC6 inh -5.3 | HEK293 MPD ctr-2 132% | HEK293 MPD ctr 2-2 inactive | TRPC4/MOR mod 25% | TRPC4/MOR inh 2 60% | TRPC6 block conf inactive
Cn1c2c(c(=O)n(C)c1=O)C(C(F)(F)F)(C(F)(F)F)N=C(c1ccc(Cl)cc1)N2	TRPC6 inh -7.92 | TRPC4 spec 2 75.5% | TRPC4 spec 20.1% | HEK293 MPD ctr 2-1 inactive | HEK293 MPD ctr-1 10.6% | TRPC6 block conf 101.5% | TRPC6 act confirm inactive
O=C(CSc1nnc(Nc2ccccc2)s1)Nc1cccc(S(=O)(=O)N2CCCCC2)c1	none
CCCC(CCC(=O)Nc1ccn(-c2ccccc2)n1)C(=O)O (stereo not given)	none
CNC(=O)CSCc1c(Cl)cccc1Cl	TRPC6 inh -11 | HEK293 MPD ctr-2 inactive | HEK293 MPD ctr 2-2 inactive | TRPC4/MOR mod inactive | TRPC4/MOR inh 2 inactive | TRPC6 block conf inactive | TRPC6 act confirm inactive
O=c1[nH]c(-c2ccccc2)c(-c2ccccc2)nc1[N+](=O)[O-]	TRPC6 act 11.7 | HEK293 MPD ctr-2 inactive | HEK293 MPD ctr 2-2 inactive | TRPC4/MOR mod 16.5% | TRPC4/MOR inh 2 inactive | TRPC6 block conf inactive | TRPC6 act confirm 47.5%
c1ccc(-c2cc3c(N4CCN(c5ccccc5)CC4)ncnc3s2)cc1	none
COc1ccc(CC(NC(C)=O)C(=O)NC2CCN(c3ncccc3[N+](=O)[O-])CC2)cc1 (stereo not given)	none
O=C(CN1CCCC1)Nc1ccc(-c2nc3cc(NC(=O)CN4CCCC4)ccc3o2)cc1	TRPC6 act 12 | HEK293 MPD ctr-2 218% | HEK293 MPD ctr 2-2 inactive | TRPC4/MOR mod 28% | TRPC4/MOR inh 2 inactive | TRPC6 block conf inactive | TRPC6 act confirm 76%
COc1ccc(N2CCN(c3cc(C)nc4ccc(OC)cc34)CC2)cc1	TRPC6 inh -5.64 | HEK293 MPD ctr-2 -228.5% | HEK293 MPD ctr 2-2 inactive | TRPC4/MOR mod -42.0% | TRPC4/MOR inh 2 65.0% | TRPC6 block conf 62.5% | TRPC6 act confirm inactive
O=C(OCc1nnc(-c2ccccc2)o1)c1ccc2c(c1)OCCO2	TRPC6 inh -5.8 | HEK293 MPD ctr-2 inactive | HEK293 MPD ctr 2-2 inactive | TRPC4/MOR mod 12% | TRPC4/MOR inh 2 inactive | TRPC6 block conf inactive
CCN1CCN(c2ccc(S(=O)(=O)N3CCCCC3)cc2NC(=O)/C=C/c2cccc(OC)c2OC)CC1	none
CCOC(=O)c1ccc(Nc2nc(C)nc3c2nnn3Cc2ccccc2)cc1	none
CC1(C)SC2c3ccccc3C(=O)N2[C@@H]1C(=O)NCCCN1CCOCC1 (stereo not given in full)	TRPC6 inh -5.1 | HEK293 MPD ctr-2 inactive | HEK293 MPD ctr 2-2 inactive | TRPC4/MOR mod 11% | TRPC4/MOR inh 2 inactive | TRPC6 block conf inactive
CCN(CC)CCNC(=O)c1cc2cc3ccc(OC)cc3nc2o1	none
CC1Cc2ccccc2N1C(=O)CN1C(=O)NC(C)(CCc2ccccc2)C1=O (stereo not given)	none
N=c1c(C(=O)NCC2CCCO2)cc2c(=O)n3ccccc3nc2n1C1CCCC1 (stereo not given)	TRPC6 inh -5.92 | HEK293 MPD ctr-2 inactive | HEK293 MPD ctr 2-2 inactive | TRPC4/MOR mod inactive | TRPC4/MOR inh 2 inactive | TRPC6 block conf inactive | TRPC6 act confirm inactive
c1ccc(COc2ccc(Nc3ncnc4nc[nH]c34)cc2)cc1	none
CCCCN(C)C1CCN(C(=S)Nc2cccc(SC)c2)CC1	none
O=C(CC1SC(N2CCOCC2)=NC1=O)Nc1cc([N+](=O)[O-])ccc1Cl (stereo not given)	none
CN1CCN(C(=O)CCN2C(=O)c3ccccc3C2=O)CC1	none
CC(C)(C)OC(=O)NC1CC2CCCC(C1)N2Cc1ccccc1 (stereo not given)	TRPC6 inh -5.6 | HEK293 MPD ctr-2 inactive | HEK293 MPD ctr 2-2 88% | TRPC4/MOR mod 14% | TRPC4/MOR inh 2 29% | TRPC6 block conf 74%
Cc1ccc(CSc2nc3ccccc3c(=O)n2C)cc1	none
CCCOc1ccc(N2C(=O)CC(N3CCN(c4nc5ccccc5s4)CC3)C2=O)cc1 (stereo not given)	none
